# According to ChEMBL document CHEMBL1137730, “Synthesis and antiparasitic and antifungal evaluation of 2'-arylsubstituted-1H,1'H-[2,5']bisbenzimidazolyl-5-carboxamidines” (Eur J Med Chem, 2009):
# System: Trypanosoma cruzi
# Assay: Antiparasitic activity against Trypanosoma cruzi Tulahuen C4 containing lacz gene at 4.85 ug/ml
# Type: functional
# Conditions: Tulahen C4
row,SMILES,inhibition at 4.85 µg/mL [%]
1,N=C(N)c1ccc2[nH]c(-c3ccc4nc(-c5ccccc5F)[nH]c4c3)nc2c1,≤ 70
2,N=C(N)c1ccc2[nH]c(-c3ccc4nc(-c5ccc(OCc6ccccc6)c(OCc6ccccc6)c5)[nH]c4c3)nc2c1,≤ 70
3,N=C(N)c1ccc2[nH]c(-c3ccc4nc(-c5ccccc5Oc5ccc(Cl)cc5)[nH]c4c3)nc2c1,≤ 70
4,N=C(N)c1ccc2[nH]c(-c3ccc4nc(-c5ccc6ccccc6c5)[nH]c4c3)nc2c1,≤ 70
5,N=C(N)c1ccc2[nH]c(-c3ccc4nc(-c5ccc(F)c(F)c5)[nH]c4c3)nc2c1,≤ 70
6,N=C(N)c1ccc2[nH]c(-c3ccc4nc(-c5ccc(F)cc5)[nH]c4c3)nc2c1,≤ 70
7,CC(C)(C)c1ccc(-c2nc3ccc(-c4nc5cc(C(=N)N)ccc5[nH]4)cc3[nH]2)cc1,≤ 70
8,CC(C)(C)c1cccc(-c2nc3ccc(-c4nc5cc(C(=N)N)ccc5[nH]4)cc3[nH]2)c1O,≤ 70
9,N=C(N)c1ccc2[nH]c(-c3ccc4nc(-c5cc(C(F)(F)F)ccc5Cl)[nH]c4c3)nc2c1,≤ 70
10,N=C(N)c1ccc2[nH]c(-c3ccc4nc(-c5cc(C(F)(F)F)cc(C(F)(F)F)c5)[nH]c4c3)nc2c1,≤ 70
11,N=C(N)c1ccc2[nH]c(-c3ccc4nc(-c5ccc(OCc6ccccc6)cc5)[nH]c4c3)nc2c1,≤ 70

# System: Plasmodium falciparum
# Assay: Antiparasitic activity against Plasmodium falciparum K1
# Type: functional, organism-based
# Conditions: not given
row,IC50 [µg/mL],SMILES
1,0.007,N=C(N)c1ccc2[nH]c(-c3ccc4nc(-c5ccccc5F)[nH]c4c3)nc2c1
2,0.061,N=C(N)c1ccc2[nH]c(-c3ccc4nc(-c5ccc(OCc6ccccc6)c(OCc6ccccc6)c5)[nH]c4c3)nc2c1
3,0.193,N=C(N)c1ccc2[nH]c(-c3ccc4nc(-c5ccccc5Oc5ccc(Cl)cc5)[nH]c4c3)nc2c1
4,0.016,N=C(N)c1ccc2[nH]c(-c3ccc4nc(-c5ccc6ccccc6c5)[nH]c4c3)nc2c1
5,0.015,N=C(N)c1ccc2[nH]c(-c3ccc4nc(-c5ccc(F)c(F)c5)[nH]c4c3)nc2c1
6,0.01,N=C(N)c1ccc2[nH]c(-c3ccc4nc(-c5ccc(F)cc5)[nH]c4c3)nc2c1
7,0.031,CC(C)(C)c1ccc(-c2nc3ccc(-c4nc5cc(C(=N)N)ccc5[nH]4)cc3[nH]2)cc1
8,0.211,CC(C)(C)c1cccc(-c2nc3ccc(-c4nc5cc(C(=N)N)ccc5[nH]4)cc3[nH]2)c1O
9,0.064,N=C(N)c1ccc2[nH]c(-c3ccc4nc(-c5cc(C(F)(F)F)ccc5Cl)[nH]c4c3)nc2c1
10,0.63,N=C(N)c1ccc2[nH]c(-c3ccc4nc(-c5cc(C(F)(F)F)cc(C(F)(F)F)c5)[nH]c4c3)nc2c1
11,0.017,N=C(N)c1ccc2[nH]c(-c3ccc4nc(-c5ccc(OCc6ccccc6)cc5)[nH]c4c3)nc2c1

# System: Trypanosoma brucei rhodesiense
# Assay: Antiparasitic activity against Trypanosoma brucei rhodesiense STIB900
# Type: functional, organism-based
# Conditions: not given
row,IC50 [µg/mL],SMILES
1,0.08,N=C(N)c1ccc2[nH]c(-c3ccc4nc(-c5ccccc5F)[nH]c4c3)nc2c1
2,1.06,N=C(N)c1ccc2[nH]c(-c3ccc4nc(-c5ccc(OCc6ccccc6)c(OCc6ccccc6)c5)[nH]c4c3)nc2c1
3,0.389,N=C(N)c1ccc2[nH]c(-c3ccc4nc(-c5ccc6ccccc6c5)[nH]c4c3)nc2c1
4,0.33,N=C(N)c1ccc2[nH]c(-c3ccc4nc(-c5ccc(F)c(F)c5)[nH]c4c3)nc2c1
5,0.04,N=C(N)c1ccc2[nH]c(-c3ccc4nc(-c5ccc(F)cc5)[nH]c4c3)nc2c1
6,1.06,CC(C)(C)c1ccc(-c2nc3ccc(-c4nc5cc(C(=N)N)ccc5[nH]4)cc3[nH]2)cc1
7,0.81,N=C(N)c1ccc2[nH]c(-c3ccc4nc(-c5ccc(OCc6ccccc6)cc5)[nH]c4c3)nc2c1

# System: L6
# Assay: Cytotoxicity against rat L6 cells by alamar blue assay
# Type: cell-based
# Conditions: not given
# Procedure, shortened: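 Rat L-6 myoblasts in culture; viability read by Alamar Blue.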
row,SMILES,IC50 [µg/mL]
1,N=C(N)c1ccc2[nH]c(-c3ccc4nc(-c5ccccc5F)[nH]c4c3)nc2c1,26.8
2,N=C(N)c1ccc2[nH]c(-c3ccc4nc(-c5ccc(OCc6ccccc6)c(OCc6ccccc6)c5)[nH]c4c3)nc2c1,> 90
3,N=C(N)c1ccc2[nH]c(-c3ccc4nc(-c5ccccc5Oc5ccc(Cl)cc5)[nH]c4c3)nc2c1,> 90
4,N=C(N)c1ccc2[nH]c(-c3ccc4nc(-c5ccc6ccccc6c5)[nH]c4c3)nc2c1,34.7
5,N=C(N)c1ccc2[nH]c(-c3ccc4nc(-c5ccc(F)c(F)c5)[nH]c4c3)nc2c1,29.8
6,N=C(N)c1ccc2[nH]c(-c3ccc4nc(-c5ccc(F)cc5)[nH]c4c3)nc2c1,2.48
7,CC(C)(C)c1ccc(-c2nc3ccc(-c4nc5cc(C(=N)N)ccc5[nH]4)cc3[nH]2)cc1,13
8,CC(C)(C)c1cccc(-c2nc3ccc(-c4nc5cc(C(=N)N)ccc5[nH]4)cc3[nH]2)c1O,13.4
9,N=C(N)c1ccc2[nH]c(-c3ccc4nc(-c5cc(C(F)(F)F)ccc5Cl)[nH]c4c3)nc2c1,31.8
10,N=C(N)c1ccc2[nH]c(-c3ccc4nc(-c5cc(C(F)(F)F)cc(C(F)(F)F)c5)[nH]c4c3)nc2c1,76.8
11,N=C(N)c1ccc2[nH]c(-c3ccc4nc(-c5ccc(OCc6ccccc6)cc5)[nH]c4c3)nc2c1,17.4

# System: Candida albicans
# Assay: Antifungal activity against Candida albicans ATCC 10231 by macro-broth dilution method
# Type: functional
# Conditions: not given
# Procedure, shortened: (§1)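 Macro-broth (tube) dilution; compounds and reference drugs dissolved in water or 40% DMSO-water as 400 µg/mL stock, brought to 100 µg/mL in the first tube by 4-fold dilution with culture medium and fungal suspension. Result reported as MIC.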
row,MIC [µg/mL],SMILES
1,12.5,N=C(N)c1ccc2[nH]c(-c3ccc4nc(-c5ccccc5F)[nH]c4c3)nc2c1
2,25,N=C(N)c1ccc2[nH]c(-c3ccc4nc(-c5ccc(OCc6ccccc6)c(OCc6ccccc6)c5)[nH]c4c3)nc2c1
3,50,N=C(N)c1ccc2[nH]c(-c3ccc4nc(-c5ccccc5Oc5ccc(Cl)cc5)[nH]c4c3)nc2c1
4,6.25,N=C(N)c1ccc2[nH]c(-c3ccc4nc(-c5ccc6ccccc6c5)[nH]c4c3)nc2c1
5,25,N=C(N)c1ccc2[nH]c(-c3ccc4nc(-c5ccc(F)c(F)c5)[nH]c4c3)nc2c1
6,25,N=C(N)c1ccc2[nH]c(-c3ccc4nc(-c5ccc(F)cc5)[nH]c4c3)nc2c1
7,1.56,CC(C)(C)c1ccc(-c2nc3ccc(-c4nc5cc(C(=N)N)ccc5[nH]4)cc3[nH]2)cc1
8,3.12,CC(C)(C)c1cccc(-c2nc3ccc(-c4nc5cc(C(=N)N)ccc5[nH]4)cc3[nH]2)c1O
9,50,N=C(N)c1ccc2[nH]c(-c3ccc4nc(-c5cc(C(F)(F)F)cc(C(F)(F)F)c5)[nH]c4c3)nc2c1
10,12.5,N=C(N)c1ccc2[nH]c(-c3ccc4nc(-c5ccc(OCc6ccccc6)cc5)[nH]c4c3)nc2c1

# System: Trypanosoma cruzi
# Assay: Antiparasitic activity against Trypanosoma cruzi Tulahuen C4 containing lacz gene at 0.81 ug/ml
# Type: functional
# Conditions: Tulahen C4
row,SMILES,inhibition at 0.81 µg/mL [%]
1,N=C(N)c1ccc2[nH]c(-c3ccc4nc(-c5ccccc5F)[nH]c4c3)nc2c1,≤ 50
2,N=C(N)c1ccc2[nH]c(-c3ccc4nc(-c5ccc(OCc6ccccc6)c(OCc6ccccc6)c5)[nH]c4c3)nc2c1,≤ 50
3,N=C(N)c1ccc2[nH]c(-c3ccc4nc(-c5ccccc5Oc5ccc(Cl)cc5)[nH]c4c3)nc2c1,≤ 50
4,N=C(N)c1ccc2[nH]c(-c3ccc4nc(-c5ccc6ccccc6c5)[nH]c4c3)nc2c1,≤ 50
5,N=C(N)c1ccc2[nH]c(-c3ccc4nc(-c5ccc(F)c(F)c5)[nH]c4c3)nc2c1,≤ 50
6,N=C(N)c1ccc2[nH]c(-c3ccc4nc(-c5ccc(F)cc5)[nH]c4c3)nc2c1,≤ 50
7,CC(C)(C)c1ccc(-c2nc3ccc(-c4nc5cc(C(=N)N)ccc5[nH]4)cc3[nH]2)cc1,≤ 50
8,CC(C)(C)c1cccc(-c2nc3ccc(-c4nc5cc(C(=N)N)ccc5[nH]4)cc3[nH]2)c1O,≤ 50
9,N=C(N)c1ccc2[nH]c(-c3ccc4nc(-c5cc(C(F)(F)F)ccc5Cl)[nH]c4c3)nc2c1,≤ 50
10,N=C(N)c1ccc2[nH]c(-c3ccc4nc(-c5cc(C(F)(F)F)cc(C(F)(F)F)c5)[nH]c4c3)nc2c1,≤ 50
11,N=C(N)c1ccc2[nH]c(-c3ccc4nc(-c5ccc(OCc6ccccc6)cc5)[nH]c4c3)nc2c1,≤ 50

# System: Leishmania donovani
# Assay: Antiparasitic activity against Leishmania donovani MHOM-ET/67/L82 at 4.85 ug/ml
# Type: functional
# Conditions: not given
row,SMILES,inhibition at 4.85 µg/mL [%]
1,N=C(N)c1ccc2[nH]c(-c3ccc4nc(-c5ccccc5F)[nH]c4c3)nc2c1,≤ 70
2,N=C(N)c1ccc2[nH]c(-c3ccc4nc(-c5ccc(OCc6ccccc6)c(OCc6ccccc6)c5)[nH]c4c3)nc2c1,≤ 70
3,N=C(N)c1ccc2[nH]c(-c3ccc4nc(-c5ccccc5Oc5ccc(Cl)cc5)[nH]c4c3)nc2c1,≤ 70
4,N=C(N)c1ccc2[nH]c(-c3ccc4nc(-c5ccc6ccccc6c5)[nH]c4c3)nc2c1,≤ 70
5,N=C(N)c1ccc2[nH]c(-c3ccc4nc(-c5ccc(F)c(F)c5)[nH]c4c3)nc2c1,≤ 70
6,N=C(N)c1ccc2[nH]c(-c3ccc4nc(-c5ccc(F)cc5)[nH]c4c3)nc2c1,≤ 70
7,CC(C)(C)c1ccc(-c2nc3ccc(-c4nc5cc(C(=N)N)ccc5[nH]4)cc3[nH]2)cc1,≤ 70
8,CC(C)(C)c1cccc(-c2nc3ccc(-c4nc5cc(C(=N)N)ccc5[nH]4)cc3[nH]2)c1O,≤ 70
9,N=C(N)c1ccc2[nH]c(-c3ccc4nc(-c5cc(C(F)(F)F)ccc5Cl)[nH]c4c3)nc2c1,≤ 70
10,N=C(N)c1ccc2[nH]c(-c3ccc4nc(-c5cc(C(F)(F)F)cc(C(F)(F)F)c5)[nH]c4c3)nc2c1,≤ 70
11,N=C(N)c1ccc2[nH]c(-c3ccc4nc(-c5ccc(OCc6ccccc6)cc5)[nH]c4c3)nc2c1,≤ 70

# System: Leishmania donovani
# Assay: Antiparasitic activity against Leishmania donovani MHOM-ET/67/L82 at 0.81 ug/ml
# Type: functional
# Conditions: not given
row,SMILES,inhibition at 0.81 µg/mL [%]
1,N=C(N)c1ccc2[nH]c(-c3ccc4nc(-c5ccccc5F)[nH]c4c3)nc2c1,≤ 50
2,N=C(N)c1ccc2[nH]c(-c3ccc4nc(-c5ccc(OCc6ccccc6)c(OCc6ccccc6)c5)[nH]c4c3)nc2c1,≤ 50
3,N=C(N)c1ccc2[nH]c(-c3ccc4nc(-c5ccccc5Oc5ccc(Cl)cc5)[nH]c4c3)nc2c1,≤ 50
4,N=C(N)c1ccc2[nH]c(-c3ccc4nc(-c5ccc6ccccc6c5)[nH]c4c3)nc2c1,≤ 50
5,N=C(N)c1ccc2[nH]c(-c3ccc4nc(-c5ccc(F)c(F)c5)[nH]c4c3)nc2c1,≤ 50
6,N=C(N)c1ccc2[nH]c(-c3ccc4nc(-c5ccc(F)cc5)[nH]c4c3)nc2c1,≤ 50
7,CC(C)(C)c1ccc(-c2nc3ccc(-c4nc5cc(C(=N)N)ccc5[nH]4)cc3[nH]2)cc1,≤ 50
8,CC(C)(C)c1cccc(-c2nc3ccc(-c4nc5cc(C(=N)N)ccc5[nH]4)cc3[nH]2)c1O,≤ 50
9,N=C(N)c1ccc2[nH]c(-c3ccc4nc(-c5cc(C(F)(F)F)ccc5Cl)[nH]c4c3)nc2c1,≤ 50
10,N=C(N)c1ccc2[nH]c(-c3ccc4nc(-c5cc(C(F)(F)F)cc(C(F)(F)F)c5)[nH]c4c3)nc2c1,≤ 50
11,N=C(N)c1ccc2[nH]c(-c3ccc4nc(-c5ccc(OCc6ccccc6)cc5)[nH]c4c3)nc2c1,≤ 50

# System: Pichia kudriavzevii
# Assay: Antifungal activity against Candida krusei ATCC 6258 by macro-broth dilution method
# Type: functional
# Conditions: not given
# Procedure, shortened: as §1
row,MIC [µg/mL],SMILES
1,12.5,N=C(N)c1ccc2[nH]c(-c3ccc4nc(-c5ccccc5F)[nH]c4c3)nc2c1
2,50,N=C(N)c1ccc2[nH]c(-c3ccc4nc(-c5ccc(OCc6ccccc6)c(OCc6ccccc6)c5)[nH]c4c3)nc2c1
3,50,N=C(N)c1ccc2[nH]c(-c3ccc4nc(-c5ccccc5Oc5ccc(Cl)cc5)[nH]c4c3)nc2c1
4,25,N=C(N)c1ccc2[nH]c(-c3ccc4nc(-c5ccc6ccccc6c5)[nH]c4c3)nc2c1
5,25,N=C(N)c1ccc2[nH]c(-c3ccc4nc(-c5ccc(F)c(F)c5)[nH]c4c3)nc2c1
6,12.5,N=C(N)c1ccc2[nH]c(-c3ccc4nc(-c5ccc(F)cc5)[nH]c4c3)nc2c1
7,12.5,CC(C)(C)c1ccc(-c2nc3ccc(-c4nc5cc(C(=N)N)ccc5[nH]4)cc3[nH]2)cc1
8,6.25,CC(C)(C)c1cccc(-c2nc3ccc(-c4nc5cc(C(=N)N)ccc5[nH]4)cc3[nH]2)c1O
9,25,N=C(N)c1ccc2[nH]c(-c3ccc4nc(-c5cc(C(F)(F)F)cc(C(F)(F)F)c5)[nH]c4c3)nc2c1
10,25,N=C(N)c1ccc2[nH]c(-c3ccc4nc(-c5ccc(OCc6ccccc6)cc5)[nH]c4c3)nc2c1
